Active and inactive are the calls of the source. No cut-off for these calls is given here.
Legend:
[1] = Cytotoxicity against mouse RAW264.7 cells by MTT assay; format: cell-based; conditions: read-out: LD50 (the source's name)
How it was run: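 LC50 in RAW macrophages was determined by MTT assay, given as the mean of 2–4 experiments with range. Selectivity index = RAW LC50 / lowest P. falciparum IC50.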

[2] = Cytotoxicity against african green monkey Vero cells by MTT assay; format: cell-based; conditions: chlorocebus sabaeus, read-out: LC50 (the source's name)
[3] = Selectivity index, ratio of LC50 for mouse RAW264.7 cells to IC50 for Plasmodium falciparum; conditions: raw264.7
Plasmodium falciparum [4] = assay: Antimalarial activity against Plasmodium falciparum at 10 nM after 3.5 hrs; format: functional, organism-based
How it was run: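 Infected erythrocytes were exposed to compound for 3.5 h, washed, and returned to culture. Parasite growth was compared with matched controls after 48 h.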

Plasmodium berghei [5] = assay: Antimalarial activity against Plasmodium berghei infected in mouse assessed as effect on cure rate at split dose of 80 mg/kg/day, po for 3 days; format: functional, organism-based
How it was run: (§1)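 Mice were infected ip with 10^6 P. berghei-parasitized erythrocytes. The compound was given in hydroxyethylcellulose-Tween 20 vehicle, 5 mice per group, starting on day 3 post-infection. Regimens were once-daily or split daily oral doses over 3 days, subcutaneous dosing, or dosing over 7 days. Read-outs were posttreatment parasitemia on day 6 as a fraction of controls and the number of mice cured.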

Plasmodium berghei [6] = assay: Antimalarial activity against Plasmodium berghei infected in mouse assessed as effect on cure rate at split dose of 640 mg/kg/day, po for 3 days; format: functional, organism-based; how it was run: as §1
Plasmodium berghei [7] = assay: Antimalarial activity against Plasmodium berghei infected in mouse assessed as effect on cure rate at single dose of 40 mg/kg/day, po for 3 days; format: functional, organism-based; how it was run: as §1
Plasmodium berghei [8] = assay: Antimalarial activity against Plasmodium berghei infected in mouse assessed as parasitemia level at split dose of 80 mg/kg/day, po for 3 days measured on day 6 relative to control; format: functional
How it was run: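 Blood-stage P. berghei model: mice inoculated ip with 10^6 parasitized erythrocytes. Oral treatment for 3 days, with the daily dose split, in hydroxyethylcellulose-Tween 20 vehicle. Day-6 parasitemia expressed as a fraction of control parasitemia.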

Mus musculus [9] = assay: Toxicity in Plasmodium berghei-infected mouse assessed as mortality at split dose of 40 mg/kg/day, po for 3 days; format: organism-based; set-up: route oral; conditions: in vivo, 72 h
Mus musculus [10] = assay: Toxicity in Plasmodium berghei-infected mouse assessed as mortality at single dose of 20 mg/kg/day, po for 3 days; format: organism-based; set-up: route oral; conditions: in vivo, 72 h
Plasmodium berghei [11] = assay: Antimalarial activity against Plasmodium berghei infected in mouse assessed as parasitemia level at 12.8 mg/kg/day for 3 days measured on day 6 in presence of 16 mg/kg/day chloroquine (reference value: 37%); format: functional
How it was run: (§2)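 Mice were infected ip with 10^6 P. berghei-parasitized erythrocytes. The compound was given orally once daily on days 3, 4 and 5 post-infection in hydroxyethylcellulose-Tween 20 vehicle, alone or together with chloroquine, with 5 mice per dose group. Parasitemia (%) was read on days 3 and 6, and cures were counted as animals cured out of 5.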

Plasmodium berghei [12] = assay: Antimalarial activity against Plasmodium berghei infected in mouse assessed as parasitemia level at 52 mg/kg/day for 3 days measured on day 6 in presence of 64 mg/kg/day chloroquine; format: functional; how it was run: as §2
Plasmodium berghei [13] = assay: Antimalarial activity against Plasmodium berghei infected in mouse assessed as effect on cure rate at 32 mg/kg/day for 3 days measured on day 6 in presence of 3.6 mg/kg/day chloroquine; format: functional, organism-based; how it was run: as §2
Plasmodium berghei [14] = assay: Antimalarial activity against Plasmodium berghei infected in mouse assessed as effect on cure rate at 0.32 mg/kg/day for 3 days measured on day 6 in presence of 4 mg/kg/day chloroquine; format: functional, organism-based
[15] = Cmax in ICR mouse at 50 mg/kg/day, po by LC/MS analysis; format: ADME, organism-based; set-up: dose 50 mg/kg/day, route oral; conditions: in vivo
How it was run: (§3)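 Male ICR mice, 8 weeks old, got one 50 mg/kg dose either orally or subcutaneously, with three groups of six mice per route. One mouse per group was killed at 15, 30 and 60 min and at 3, 6 and 24 h. Plasma was deproteinized with 2 volumes of acetonitrile and analysed by LC-MS/MS on a C18 column against 0–500 ng/ml standards, with parent and acid metabolite measured in the same sample. Each six-mouse group was treated as one "animal" and fitted to a two-compartment model. AUC was taken by the linear trapezoidal rule extrapolated to infinity, and Cmax and Tmax were read per "animal".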

[16] = Tmax in ICR mouse at 50 mg/kg/day, po by LC/MS analysis; format: ADME, organism-based; set-up: route oral; conditions: in vivo; how it was run: as §3
[17] = Tmax in ICR mouse at 50 mg/kg/day, sc by LC/MS analysis; format: ADME, organism-based; set-up: route subcutaneous; conditions: in vivo; how it was run: as §3
[18] = AUC in ICR mouse at 50 mg/kg/day, po by LC/MS analysis; format: ADME, organism-based; set-up: route oral; conditions: plasma; how it was run: as §3
[19] = AUC in ICR mouse at 50 mg/kg/day, sc by LC/MS analysis; format: ADME, organism-based; set-up: route subcutaneous; conditions: plasma; how it was run: as §3
[20] = Half life in ICR mouse at 50 mg/kg/day, po by LC/MS analysis; format: ADME, organism-based; set-up: route oral; conditions: in vivo; how it was run: as §3
[21] = Half life in ICR mouse at 50 mg/kg/day, sc by LC/MS analysis; format: ADME, organism-based; set-up: route subcutaneous; conditions: in vivo; how it was run: as §3
Plasmodium berghei [22] = assay: Antimalarial activity against Plasmodium berghei infected in mouse assessed as parasitemia level at 160 mg/kg/day for 3 days measured on day 3 (reference value: 0.46%); format: functional; how it was run: as §2
Plasmodium berghei [23] = assay: Antimalarial activity against Plasmodium berghei infected in mouse assessed as parasitemia level at 320 mg/kg/day for 3 days measured on day 6 (reference value: 37%); format: functional; how it was run: as §2
Plasmodium berghei [24] = assay: Antimalarial activity against Plasmodium berghei infected in mouse assessed as parasitemia level at 160 mg/kg/day for 3 days measured on day 6 (reference value: 37%); format: functional; how it was run: as §2
Plasmodium berghei [25] = assay: Antimalarial activity against Plasmodium berghei infected in mouse assessed as parasitemia level at 32 mg/kg/day for 3 days measured on day 6 (reference value: 37%); format: functional; how it was run: as §2
Plasmodium berghei [26] = assay: Antimalarial activity against Plasmodium berghei infected in mouse assessed as effect on cure rate at 160 mg/kg/day for 3 days; format: functional, organism-based; how it was run: as §2
Plasmodium berghei [27] = assay: Antimalarial activity against Plasmodium berghei infected in mouse assessed as effect on cure rate at 32 mg/kg/day for 3 days; format: functional, organism-based; how it was run: as §2
Plasmodium berghei [28] = assay: Antimalarial activity against Plasmodium berghei infected in mouse assessed as effect on cure rate at 0.32 mg/kg/day for 3 days; format: functional, organism-based
Plasmodium falciparum [29] = assay: Antimicrobial activity against Plasmodium falciparum W2 at […] in presence of azithromycin; format: functional
How it was run: (§4)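 In vitro fixed-ratio isobologram using a SYBR green I fluorescence assay. […] IC50s were standardized and FIC50 and ΣFIC50 calculated by the Berenbaum method. Reported as the average ΣFIC across dilutions or the average maximum ΣFIC, from at least 2 experiments.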

Plasmodium falciparum [30] = assay: Antimicrobial activity against Plasmodium falciparum W2 at […] in presence of artemisinin; format: functional; how it was run: as §4
Plasmodium berghei [31] = assay: Antimalarial activity against Plasmodium berghei infected in mouse assessed as parasitemia level at 0.32 mg/kg/day for 3 days measured on day 3 in presence of 4 mg/kg/day chloroquine (reference value: 0.46%); format: functional
Plasmodium berghei [32] = assay: Antimalarial activity against Plasmodium berghei infected in mouse assessed as parasitemia level at 12.8 mg/kg/day for 3 days measured on day 3 in presence of 16 mg/kg/day chloroquine (reference value: 0.46%); format: functional; how it was run: as §2
Plasmodium berghei [33] = assay: Antimalarial activity against Plasmodium berghei infected in mouse assessed as effect on cure rate at 52 mg/kg/day for 3 days measured on day 6 in presence of 64 mg/kg/day chloroquine; format: functional, organism-based; how it was run: as §2

## Nc1cccc(-c2csc(NC(=O)CCCCCCC(=O)NO)n2)c1
[1]
  CC50: 600 nM
[2]
  CC50: 950 nM
[3]
  selectivity ratio: 1080
Plasmodium falciparum [4]
  Activity: Active
Plasmodium berghei [5]
  Activity: inactive
Plasmodium berghei [6]
  Activity: inactive
Plasmodium berghei [7]
  Activity: inactive
Plasmodium berghei [8]
  fold change (FC): 0.05
Mus musculus [9]
  Activity: Non-toxic
Mus musculus [10]
  Activity: Non-toxic
Plasmodium berghei [11]
  Activity: 0%
Plasmodium berghei [12]
  Activity: 0%
Plasmodium berghei [13]
  Activity: inactive
Plasmodium berghei [14]
  Activity: inactive
[15]
  Cmax: 2500 ng/mL
[16]
  Tmax: 0.83 h
[17]
  Tmax: 1.3 h
[18]
  AUC: 3690 ng·h/mL
[19]
  AUC: 3600 ng·h/mL
[20]
  half-life: 3.5 h
[21]
  half-life: 8.5 h
Plasmodium berghei [22]
  Activity: 0.64%
Plasmodium berghei [23]
  Activity: 0.107%
Plasmodium berghei [24]
  Activity: 8.8%
Plasmodium berghei [25]
  Activity: 21%
Plasmodium berghei [26]
  Activity: inactive
Plasmodium berghei [27]
  Activity: inactive
Plasmodium berghei [28]
  Activity: inactive
Plasmodium falciparum [29]
  fractional inhibitory concentration index (FICI): 1.5
Plasmodium falciparum [30]
  fractional inhibitory concentration index (FICI): 2.1
Plasmodium berghei [31]
  Activity: 0.72%
Plasmodium berghei [32]
  Activity: 0.52%
Plasmodium berghei [33]
  Activity: inactive

— ChEMBL document CHEMBL1629555, “Antimalarial activity of phenylthiazolyl-bearing hydroxamate-based histone deacetylase inhibitors” (Antimicrob Agents Chemother, 2008)
